This note sets out measurements from ChEMBL document CHEMBL1158431, “Anti-inflammatory cembranolides from the soft coral Lobophytum durum” (2009).

In test [1] the test system is Human betaherpesvirus 5. Description: Inhibition of HCMV UL76 encoded endonuclease expressed in Escherichia coli BL21 (DE3)-RIL assessed as inhibition of supercoiled double stranded phi X 174 bacteriophage DNA cleavage after 1 hr by agarose gel electrophoresis. In outline:
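Calmodulin-tagged HCMV UL76 endonuclease purified from E. coli BL21-codon DE3-RIL carrying pCBP-UL76. Serially diluted compound incubated with 1 µg CsCl-purified supercoiled dsDNA φX174, reaction buffer and enzyme at 37 °C for 1 h. Products resolved on 1% agarose gel. IC50 is the concentration giving 50% inhibition of substrate cleavage.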

Test [2] deals with Salmonella enterica subsp. enterica. The test can be described thus: Antibacterial activity against Salmonella enteritidis ATCC 13076 up to 100 ug/disk after 24 hrs by agar well diffusion method. Particulars: Salmonella enterica subsp. enterica serovar Enteritidis, in the assay text read “paper disk diffusion method” for “agar well diffusion method”. It counts as functional, organism-based. The essentials: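 S. enteritidis ATCC13076 grown in LB broth 24 h at 37 °C. Broth culture (0.3 mL) mixed into 0.7% LB soft agar and layered over 1.5% LB hard agar. Compound applied to 8 mm paper disks at 2 μg/μL, tested up to 100 μg/disk. Ampicillin (5 μg/μL) and solvent served as controls. Plates incubated 24 h at 37 °C.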
Background: A growth-free zone around the sample is the usual read-out of agar diffusion tests.

The subject of test [3] is RAW264.7. Description: Antiinflammatory activity in LPS-stimulated mouse RAW264.7 cells assessed as inhibition of COX2 protein expression at 10 uM after 16 hrs by immunoblot analysis relative to control. It counts as functional. In outline:
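RAW 264.7 macrophages (ATCC TIB-71) stimulated with E. coli LPS (0.01 μg/mL) for 16 h with or without compound. Cells washed in ice-cold PBS, lysed, and spun at 20,000g for 30 min at 4 °C. Equal protein loaded for SDS-PAGE and transferred to PVDF. Blots probed 180 min with anti-iNOS or anti-COX-2 (1:1000) and detected by ECL. Levels expressed relative to LPS-only cells. CAPE 10 µM used as reference.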
Background: Immunoblotting shows a protein as a band on a membrane.

The subject of test [4] is RAW264.7. The test can be described thus: Antiinflammatory activity in LPS-stimulated mouse RAW264.7 cells assessed as iNOS protein expression at 10 uM after 16 hrs by immunoblot analysis relative to control. Particulars: RAW264.7, 16 h.
Test [5] relates to RAW264.7. Description: Antiinflammatory activity in LPS-stimulated mouse RAW264.7 cells assessed as COX2 protein expression at 10 uM after 16 hrs by immunoblot analysis relative to control. The note with it: RAW264.7, 16 h.

The source made the active and inactive calls. The rule behind the calls is not given here.

In the case of `C=C1C(=O)O[C@@H]2[C@@H]1C[C@H](OC(C)=O)[C@@](O)(COC(C)=O)CC/C=C(\C)CC/C=C(\C)[C@H]2O` (relative stereo) [DURUMOLIDE G], the inhibition result in test [1], in test [2] and in test [3] was “inactive” throughout. In test [4], the iNOS protein level (% of LPS control) at 10 µM is 7.3%.

On to `C=C1C(=O)O[C@@H]2[C@@H]1C[C@H](OC(C)=O)[C@@](O)(COC(C)=O)CC/C=C(\C)CC/C=C(\C)[C@H]2OC(C)=O` (relative stereo) [DURUMOLIDE H], for which the inhibition entry in test [1] and in test [2] was “inactive” in each case. Moreover, the outcome in test [3] was inactive. Besides, the iNOS protein level (% of LPS control) at 10 µM in test [4] amounted to 22.6%.

On to `C=C1C(=O)O[C@@H]2[C@@H]1C[C@H]1O[C@]1(COC(C)=O)CC/C=C(\C)[C@@H](O)C/C=C(\C)[C@H]2OC(C)=O` (relative stereo) [DURUMOLIDE I], for which the inhibition entry in test [1], in test [2] and in test [3] was “inactive” each time. In addition, the iNOS protein level (% of LPS control) at 10 µM in test [4] amounted to 6.2%.

With `C=C1C(=O)O[C@H]2C(=O)/C(C)=C/CC/C(C)=C/CC[C@@]3(CO)O[C@@H]3C[C@H]12` (relative stereo) [DURUMOLIDE K], the inhibition entry in test [1] and in test [2] was “inactive” each time. Also, the iNOS protein level (% of LPS control) at 10 µM in test [4] stood at 5.7%. For the same compound, in test [5], the COX-2 protein level (% of LPS control) at 10 µM is 71.6%.

In the case of `C=C1C(=O)O[C@H]2C(=O)/C(C)=C/CC/C(C)=C/CC[C@@]3(C=O)O[C@@H]3C[C@H]12` (relative stereo) [DURUMOLIDE L], the inhibition entry in test [1], in test [2] and in test [3] was “inactive” in each case. The iNOS protein level (% of LPS control) at 10 µM in test [4] amounted to 1.2%.

Consider `O=C(/C=C/c1ccc(O)c(O)c1)OCCc1ccccc1` [CAFFEIC ACID PHENETHYL ESTER], for which, in test [4], the iNOS protein level (% of LPS control) at 10 µM came out at 1.5%. Further, the COX-2 protein level (% of LPS control) at 10 µM in test [5] was 70.2%.

With `C=C1C(=O)O[C@H]2C/C(C)=C/CC/C(C)=C/CC[C@](O)(COC(C)=O)[C@@H](O)C[C@H]12` [DURUMOLIDE F], the inhibition result in test [1] and in test [2] was “inactive” in each case. Moreover, the iNOS protein level (% of LPS control) at 10 µM in test [4] is 0.8%. Further, in test [5], the COX-2 protein level (% of LPS control) at 10 µM is 47.8%.

As to `C=C1C(=O)O[C@@H]2[C@@H]1C[C@H]1O[C@]1(C)CC/C=C(\C)CC/C=C(\C)[C@H]2O` [DURUMOLIDE J], the inhibition result in test [1], in test [2] and in test [3] was “inactive” throughout. Further, the iNOS protein level (% of LPS control) at 10 µM in test [4] came out at 0.1%.

Regarding `C=C1C(=O)O[C@H]2C/C(C)=C/CC/C(C)=C/CC[C@@]3(CO)O[C@@H]3C[C@H]12` [SINULAROLIDE D], the inhibition entry in test [1], in test [2] and in test [3] was “inactive” in each case. For the same compound, the iNOS protein level (% of LPS control) at 10 µM in test [4] was 2.2%.
